Measurements from ChEMBL document CHEMBL1275451, “In vitro susceptibilities of invasive isolates of Candida species: rapid increase in rates of fluconazole susceptible-dose dependent Candida glabrata isolates” (2008).
≈ marks a conversion by molar mass, not a printed value. *1 amine or outer side, *2 acyl side, *3 side chain or, on linkers, in order; H or OH if unused. Where a SMILES comes first, the peptide text is derived from it. Bridges are numbered along the chain shown (N, C = ends). [ ]: non-standard residue; d: D form. The star is where a group is joined. pTerphenylCO(4''-OnC5H11) = CCCCCOc1ccc(-c2ccc(-c3ccc(C(=O)*)cc3)cc2)cc1; Orn(4R-OH,5R-OH) = O=C([C@H](C[C@@H](O)[C@@H](O)N[*:3])N[*:1])[*:2]; hTyr(3S-OH,4S-OH) = N[C@H](C(=O)O)[C@H](O)[C@@H](O)c1ccc(O)cc1; Pro(3S-OH,4S-Me) = C[C@H]1CN[C@H](C(=O)O)[C@H]1O; Hyp = O=C(O)[C@@H]1C[C@@H](O)CN1

Legend:
Assay type in all cases: functional
Candida albicans [1] = experiment: Antifungal activity against Candida albicans after 48 hrs by CLSI method
Pichia kudriavzevii [2] = experiment: Antifungal activity against Candida krusei after 48 hrs by CLSI method
Outline: (§1)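 Broth microdilution MICs were run on invasive clinical Candida isolates under CLSI M27-A2, with incubation at 35°C for 48 h before reading. MICs were interpreted under the same guideline to place isolates as susceptible, susceptible-dose dependent or resistant, reported as percentage of isolates per category, with MIC range, MIC50 and MIC90.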

Candida albicans [3] = experiment: Antifungal activity against Candida albicans assessed as susceptible isolates after 48 hrs by CLSI method
Outline: as §1, with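 “reading. Control strains were C. parapsilosis ATCC 22019 and C. krusei ATCC 6258.” for “reading.”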

Nakaseomyces glabratus [4] = experiment: Antifungal activity against Candida glabrata after 48 hrs by CLSI method
Candida tropicalis [5] = experiment: Antifungal activity against Candida tropicalis after 48 hrs by CLSI method
Outline: as §1, with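 “reading. Control strains were C. parapsilosis ATCC 22019 and C. krusei ATCC 6258.” for “reading.”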

Clavispora lusitaniae [6] = experiment: Antifungal activity against Candida lusitaniae assessed as susceptible isolates after 48 hrs by CLSI method
Outline: as §1, with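 “reading. Control strains were C. parapsilosis ATCC 22019 and C. krusei ATCC 6258.” for “reading.”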

[7] = test system: Meyerozyma guilliermondii; experiment: Antifungal activity against Candida guilliermondii assessed as susceptible isolates after 48 hrs by CLSI method
Outline: as §1, with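 “reading. Control strains were C. parapsilosis ATCC 22019 and C. krusei ATCC 6258.” for “reading.”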

Clavispora lusitaniae [8] = experiment: Antifungal activity against Candida lusitaniae after 48 hrs by CLSI method
Pichia kudriavzevii [9] = experiment: Antifungal activity against Candida krusei assessed as susceptible isolates after 48 hrs by CLSI method
Outline: as §1, with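 “reading. Control strains were C. parapsilosis ATCC 22019 and C. krusei ATCC 6258.” for “reading.”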

Nakaseomyces glabratus [10] = experiment: Antifungal activity against Candida glabrata assessed as susceptible isolates after 48 hrs by CLSI method
Outline: as §1, with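 “reading. Control strains were C. parapsilosis ATCC 22019 and C. krusei ATCC 6258.” for “reading.”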

Candida tropicalis [11] = experiment: Antifungal activity against Candida tropicalis assessed as susceptible isolates after 48 hrs by CLSI method
Outline: as §1, with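 “reading. Control strains were C. parapsilosis ATCC 22019 and C. krusei ATCC 6258.” for “reading.”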

Candida parapsilosis [12] = experiment: Antifungal activity against Candida parapsilosis assessed as susceptible isolates after 48 hrs by CLSI method
Outline: as §1, with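 “reading. Control strains were C. parapsilosis ATCC 22019 and C. krusei ATCC 6258.” for “reading.”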

[13] = test system: Meyerozyma guilliermondii; experiment: Antifungal activity against Candida guilliermondii after 48 hrs by CLSI method
Candida parapsilosis [14] = experiment: Antifungal activity against Candida parapsilosis after 48 hrs by CLSI method; conditions: Lodderomyces parapsilosis
Outline: as §1, with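 “reading. Control strains were C. parapsilosis ATCC 22019 and C. krusei ATCC 6258.” for “reading.”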

Candida tropicalis [15] = experiment: Antifungal activity against Candida tropicalis assessed as susceptible dose-dependent isolates after 48 hrs by CLSI method
Outline: as §1, with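 “reading. Control strains were C. parapsilosis ATCC 22019 and C. krusei ATCC 6258.” for “reading.”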

[16] = test system: Meyerozyma guilliermondii; experiment: Antifungal activity against Candida guilliermondii assessed as resistant isolates after 48 hrs by CLSI method
Outline: as §1, with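 “reading. Control strains were C. parapsilosis ATCC 22019 and C. krusei ATCC 6258.” for “reading.”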

Candida albicans [17] = experiment: Antifungal activity against Candida albicans assessed as resistant isolates after 48 hrs by CLSI method
Outline: as §1, with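 “reading. Control strains were C. parapsilosis ATCC 22019 and C. krusei ATCC 6258.” for “reading.”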

Pichia kudriavzevii [18] = experiment: Antifungal activity against Candida krusei assessed as susceptible dose-dependent isolates after 48 hrs by CLSI method
Outline: as §1, with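 “reading. Control strains were C. parapsilosis ATCC 22019 and C. krusei ATCC 6258.” for “reading.”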

Candida parapsilosis [19] = experiment: Antifungal activity against Candida parapsilosis assessed as susceptible dose-dependent isolates after 48 hrs by CLSI method
Outline: as §1, with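 “reading. Control strains were C. parapsilosis ATCC 22019 and C. krusei ATCC 6258.” for “reading.”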

Clavispora lusitaniae [20] = experiment: Antifungal activity against Candida lusitaniae assessed as susceptible dose-dependent isolates after 48 hrs by CLSI method
Outline: as §1, with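 “reading. Control strains were C. parapsilosis ATCC 22019 and C. krusei ATCC 6258.” for “reading.”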

Nakaseomyces glabratus [21] = experiment: Antifungal activity against Candida glabrata assessed as resistant isolates after 48 hrs by CLSI method
Outline: as §1, with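 “reading. Control strains were C. parapsilosis ATCC 22019 and C. krusei ATCC 6258.” for “reading.”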

Candida albicans [22] = experiment: Antifungal activity against Candida albicans assessed as susceptible dose-dependent isolates after 48 hrs by CLSI method
Outline: as §1, with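 “reading. Control strains were C. parapsilosis ATCC 22019 and C. krusei ATCC 6258.” for “reading.”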

Candida tropicalis [23] = experiment: Antifungal activity against Candida tropicalis assessed as resistant isolates after 48 hrs by CLSI method
Outline: as §1, with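 “reading. Control strains were C. parapsilosis ATCC 22019 and C. krusei ATCC 6258.” for “reading.”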

Candida parapsilosis [24] = experiment: Antifungal activity against Candida parapsilosis assessed as resistant isolates after 48 hrs by CLSI method
Outline: as §1, with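 “reading. Control strains were C. parapsilosis ATCC 22019 and C. krusei ATCC 6258.” for “reading.”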

Pichia kudriavzevii [25] = experiment: Antifungal activity against Candida krusei assessed as resistant isolates after 48 hrs by CLSI method
Outline: as §1, with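 “reading. Control strains were C. parapsilosis ATCC 22019 and C. krusei ATCC 6258.” for “reading.”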

Nakaseomyces glabratus [26] = experiment: Antifungal activity against Candida glabrata assessed as susceptible dose-dependent isolates after 48 hrs by CLSI method
Outline: as §1, with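 “reading. Control strains were C. parapsilosis ATCC 22019 and C. krusei ATCC 6258.” for “reading.”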

Clavispora lusitaniae [27] = experiment: Antifungal activity against Candida lusitaniae assessed as resistant isolates after 48 hrs by CLSI method
Outline: as §1, with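 “reading. Control strains were C. parapsilosis ATCC 22019 and C. krusei ATCC 6258.” for “reading.”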

[28] = test system: Meyerozyma guilliermondii; experiment: Antifungal activity against Candida guilliermondii assessed as susceptible dose-dependent isolates after 48 hrs by CLSI method
Outline: as §1, with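 “reading. Control strains were C. parapsilosis ATCC 22019 and C. krusei ATCC 6258.” for “reading.”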

Structure (SMILES) | MIC (Candida albicans [1]) [mg/L] | MIC50 (Candida albicans [1]) [mg/L] | MIC90 (Candida albicans [1]) [mg/L] | MIC50 (Pichia kudriavzevii [2]) [mg/L] | MIC90 (Pichia kudriavzevii [2]) [mg/L] | Activity (Candida albicans [3]) [%] | MIC50 (Nakaseomyces glabratus [4]) [mg/L] | MIC90 (Nakaseomyces glabratus [4]) [mg/L] | MIC50 (Candida tropicalis [5]) [mg/L] | MIC90 (Candida tropicalis [5]) [mg/L] | Activity (Clavispora lusitaniae [6]) [%] | Activity [7] [%] | MIC50 (Clavispora lusitaniae [8]) [mg/L] | MIC90 (Clavispora lusitaniae [8]) [mg/L] | Activity (Pichia kudriavzevii [9]) [%] | Activity (Nakaseomyces glabratus [10]) [%] | Activity (Candida tropicalis [11]) [%] | Activity (Candida parapsilosis [12]) [%] | MIC50 (Candida parapsilosis [14]) [mg/L] | MIC90 (Candida parapsilosis [14]) [mg/L] | other results
C[C@@H]1[C@H](O)[C@@H](C)/C=C/C=C/C=C/C=C/C=C/C=C/C=C/[C@H](O[C@@H]2O[C@H](C)[C@@H](O)[C@H](N)[C@@H]2O)C[C@@H]2O[C@](O)(C[C@@H](O)C[C@@H](O)[C@H](O)CC[C@@H](O)C[C@@H](O)CC(=O)O[C@H]1C)C[C@H](O)[C@H]2C(=O)O [AMPHOTERICIN B] | 1 (≈ 1.08 µM) | 1 (≈ 1.08 µM) | 1 (≈ 1.08 µM) | 2 (≈ 2.16 µM) | 2 (≈ 2.16 µM) | 100 | 2 (≈ 2.16 µM) | 2 (≈ 2.16 µM) | 0.5 (≈ 0.541 µM) | 1 (≈ 1.08 µM) | 100 | 97 | 1 (≈ 1.08 µM) | 1 (≈ 1.08 µM) | 5 | 47 | 98 | 98 |  |  | MIC (Candida tropicalis [5]): 0.5 mg/L (≈ 0.541 µM)
CCCCCOc1ccc(-c2ccc(-c3ccc(C(=O)N[C@H]4C[C@@H](O)[C@@H](O)NC(=O)[C@@H]5[C@@H](O)[C@@H](C)CN5C(=O)[C@H]([C@@H](C)O)NC(=O)[C@H]([C@H](O)[C@@H](O)c5ccc(O)cc5)NC(=O)[C@@H]5C[C@@H](O)CN5C(=O)[C@H]([C@@H](C)O)NC4=O)cc3)cc2)cc1 [ANIDULAFUNGIN] ({pTerphenylCO(4''-OnC5H11)}-[Orn(4R-OH,5R-OH)]T[Hyp][hTyr(3S-OH,4S-OH)]T[Pro(3S-OH,4S-Me)]; lactam 1-C) | 0.015 (≈ 0.0132 µM) | 0.015 (≈ 0.0132 µM) | 0.015 (≈ 0.0132 µM) | 0.12 (≈ 0.105 µM) | 0.25 (≈ 0.219 µM) |  | 0.03 (≈ 0.0263 µM) | 0.03 (≈ 0.0263 µM) | 0.03 (≈ 0.0263 µM) | 0.06 (≈ 0.0526 µM) |  |  | 0.06 (≈ 0.0526 µM) | 0.12 (≈ 0.105 µM) |  |  |  |  | 1 (≈ 0.877 µM) | 2 (≈ 1.75 µM) | MIC50 [13]: 1 mg/L (≈ 0.877 µM); MIC90 [13]: 2 mg/L (≈ 1.75 µM)
CC[C@H](C)C[C@H](C)CCCCCCCCC(=O)N[C@H]1C[C@@H](O)[C@@H](NCCN)NC(=O)[C@@H]2[C@@H](O)CCN2C(=O)[C@H]([C@H](O)CCN)NC(=O)[C@H]([C@H](O)[C@@H](O)c2ccc(O)cc2)NC(=O)[C@@H]2C[C@@H](O)CN2C(=O)[C@H]([C@@H](C)O)NC1=O [CASPOFUNGIN] |  | 0.25 (≈ 0.229 µM) | 0.25 (≈ 0.229 µM) | 1 (≈ 0.915 µM) | 1 (≈ 0.915 µM) |  | 0.25 (≈ 0.229 µM) | 0.25 (≈ 0.229 µM) | 0.25 (≈ 0.229 µM) | 0.5 (≈ 0.457 µM) |  |  | 2 (≈ 1.83 µM) | 2 (≈ 1.83 µM) |  |  |  |  | 1 (≈ 0.915 µM) | 2 (≈ 1.83 µM) | MIC50 [13]: 2 mg/L (≈ 1.83 µM); MIC90 [13]: 2 mg/L (≈ 1.83 µM)
OC(Cn1cncn1)(Cn1cncn1)c1ccc(F)cc1F [FLUCONAZOLE] | 0.12 (≈ 0.392 µM) | 0.12 (≈ 0.392 µM) | 0.25 (≈ 0.816 µM) | 32 (≈ 104 µM) | 64 (≈ 209 µM) | 100 | 16 (≈ 52.2 µM) | 32 (≈ 104 µM) | 1 (≈ 3.27 µM) | 2 (≈ 6.53 µM) | 100 | 88 | 0.25 (≈ 0.816 µM) | 0.5 (≈ 1.63 µM) | 0 | 22 | 100 | 98 | 1 (≈ 3.27 µM) | 2 (≈ 6.53 µM) | Activity (Candida tropicalis [15]): 0%; Activity [16]: 3%; Activity (Candida albicans [17]): 0%; Activity (Pichia kudriavzevii [18]): 63%; Activity (Candida parapsilosis [19]): 2%; Activity (Clavispora lusitaniae [20]): 0%; Activity (Nakaseomyces glabratus [21]): 6%; Activity (Candida albicans [22]): 0%; Activity (Candida tropicalis [23]): 0%; Activity (Candida parapsilosis [24]): 0%; Activity (Pichia kudriavzevii [25]): 38%; Activity (Nakaseomyces glabratus [26]): 73%; Activity (Clavispora lusitaniae [27]): 0%; Activity [28]: 9%
